From ChEMBL document CHEMBL4513216, “Probing the Open Global Health Chemical Diversity Library for Multistage-Active Starting Points for Next-Generation Antimalarials” (ACS Infect Dis, 2020) come the findings set out here.

The nature of this data set: Toxicity liver stage against HepG2, at 10uM. The following applies: human, HepG2-A16-CD81EGFP cells; read-out: INHIBITION
In kind it is cell-based. The arrangement: test concentration 10 uM, cell line HepG2-A16-CD81EGFP. In outline:
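Uninfected HepG2-A16-CD81EGFP cells, 3 × 10^3 per well, 1536-well, plated on prespotted compound at 10 μM final, parasite-free screening media added to match infected plates; puromycin 10 μM positive, DMSO 0.5% negative; run in parallel with 48 h PbLuc assay at 37 °C, 5% CO2; viability by CellTiter-Glo luminescence, normalized to controls.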
Take `CC(C)(C)NC(=O)CN1CCCN(c2ccc(C#N)cn2)CC1`: the cytotoxicity at 10 µM is -4.31%.
The figure for `Cc1[nH]ncc1CCCNC(=O)Nc1ccc(C#N)cc1` is 1.8%; for `CCCn1cnc2c1CN(S(=O)(=O)Cc1ccccc1)[C@H](C(=O)OC)C2` it is -4.84%.
The same measure for `O=C([C@@H]1Cc2[nH]cnc2CN1Cc1cc2ccccc2o1)N1CCCC1`: 2.23%; for `Cc1ccc(-c2cn3c(n2)CO[C@@H](CNCc2nccn2C)C3)cc1`: -10.6%; for `CCCNc1ccc(C(=O)NCCc2ccc(Cl)cc2)cn1`: -1.05%.
The same measure for `O=c1n(Cc2ccc(F)cc2)nc2ncccn12`: -8.18%.
Turning to `CCCn1cnc2c(cnn2-c2cccc(C)c2C)c1=O`, the cytotoxicity at 10 µM was -8.17%.
The same measure for `CC(C)C(=O)N1CCc2nc(C(=O)Nc3cccnc3)sc2CC1`: 12.5%; for `O=C(NCc1ccco1)[C@H]1C[C@H]2OCC[C@H]2N(C(=O)c2ccnnc2)C1`: -10.3%.
The figure for `CS(=O)(=O)NC[C@@H]1OC[C@H]2CN(C(=O)c3cnccn3)CC[C@H]21` is 2.98%.
The figure for `CCN1C(=O)C2(CCOCC2)c2cc(NC(=O)c3cc(C)n[nH]3)ccc21` is -2.49%; for `CS(=O)(=O)N1CCC2(COCc3cnc(-c4ccccc4)nc32)C1` (configuration not stated) it is 1.22%.
Turning to `Cc1cc(O)c(OCC(=O)/N=c2\[nH]c(C)c(C)s2)cn1`, the cytotoxicity at 10 µM came to 8.6%.
The figure for `OCCNc1nc(Nc2ccccc2)c2nccnc2n1` is 3.72%; for `COc1ccc2nnc(C(=O)NC3CCCC3)nc2c1` it is 6.17%.
Consider `CCOc1cccc(NC(=O)c2cc[nH]n2)n1`, for which the cytotoxicity at 10 µM amounted to 3.51%.
The same measure for `COCC(=O)Nc1ccc(C)cc1-c1nc(C2CC2)no1`: -3.67%; for `COc1ncccc1CNCc1cnc(N2CCOCC2)nc1`: 2.38%; for `Cn1cc(NC(=O)N2CCCC2c2cccnc2)ccc1=O` (configuration not stated): -3.73%.
The figure for `COc1ccc(OC)c(-c2csc(-c3cccc(C(=O)O)c3)n2)c1` is 3.75%; for `CCc1nc(CN2CCCN(C(=O)c3cccn3C)CC2)cs1` it is 3.41%; for `CCn1ccnc1CN1CCN(c2ncnc3ccccc23)CC1` it is -1.8%.
The same measure for `Cc1cc(CNC(=O)N2CCc3ccccc32)on1`: -3.57%.
On to `O=C(CCCc1ccccn1)N1CCC(n2cccc2)CC1`, for which the cytotoxicity at 10 µM amounted to 4.59%.
The figure for `CCc1cnc(N2CCN(CC(=O)Nc3c(C)n[nH]c3C)CC2)s1` is -2.69%; for `Fc1cccc(-n2cccn2)c1NCc1nnc(C2CC2)o1` it is -5.48%.
Turning to `CNS(=O)(=O)c1ccc(CCC(=O)NCc2cccc(OC)c2)cc1`, the cytotoxicity at 10 µM was -148%.
For `COc1ncnc(N)c1CNCC(C)SC` (configuration not stated), the cytotoxicity at 10 µM is -0.554%.
Consider `COc1ccc(N(C(=O)Cc2ccc(C)nc2)C(C)C)cc1F`, for which the cytotoxicity at 10 µM was 0.854%.
`O=C1CC(CNc2cncc(Cl)n2)c2ccccc2N1` (configuration not stated): the cytotoxicity at 10 µM was -0.99%.
With `CCC1CN(c2cnn(-c3ccccc3)c(=O)c2Cl)CCO1` (configuration not stated), the cytotoxicity at 10 µM is -17.4%.
The figure for `CCCN(CCC)S(=O)(=O)NCCc1cc(C)ccc1OC` is 7.75%; for `COC(=O)c1cnc(/C=C/c2ccc(C(=O)O)cc2)s1` it is 2.56%; for `COc1c(C)cnc(CNC(=O)CCOCC(C)C)c1C` it is -4.44%.
The same measure for `Cc1cc(CNC(=O)c2cc(C(C)C)n(C)n2)ccc1S(C)(=O)=O`: -3.11%; for `COCCN(CCN(C)C)C(=O)NC1CCc2ccccc2C1` (configuration not stated): -5.17%.
The figure for `Cc1ccccc1C(NC(=O)CNC(=O)c1ccoc1C)C(C)C` (configuration not stated) is 2.74%; for `CCc1cnc(NC(=O)NC2CCN(C3CCCC3)CC2)s1` it is -7.27%; for `Cc1cccc(CC(=O)Nc2cccnc2N2CCC(CO)CC2)c1` it is -2.23%.
Turning to `O=C(CNc1ccc(OC2CCOC2)cc1)NCc1ccc(F)cc1` (configuration not stated), the cytotoxicity at 10 µM amounted to 3.4%.
The same measure for `CC(=O)c1cccc(NCC(=O)NC(N)=O)c1`: 2.54%; for `Cn1cc(-c2csc(N3CCOCC3)n2)cn1`: 0.469%; for `Cc1csc2ncc(-c3ccnc(N4CCCC4)n3)c(=O)n12`: -13.2%.
The figure for `CCOC(=O)N1CCC2(CC1)N=C(CCC(C)C)NC2=O` is -6.55%; for `Cc1ccnc(N2CCN(C3CCS(=O)(=O)C3)CC2)n1` (configuration not stated) it is -2.71%.
The figure for `COc1ccccc1[C@@H]1CN(Cc2cnc(N(C)C)nc2)C[C@H]1C(=O)O` is -3.89%; for `COCCC1(CO)CCCN(Cc2ccc(C#N)cc2)C1` (configuration not stated) it is -156%.
For `CC(C1CCN(Cc2ccccc2OC(F)F)CC1)N1CCOCC1` (configuration not stated), the cytotoxicity at 10 µM was -7.4%.
The same measure for `O=c1[nH]c2ccccc2cc1CN(Cc1ccccn1)CC1CCCO1` (configuration not stated): -4.84%; for `CC(O)C1CCN(C(=O)Nc2nc(-c3ccccc3)ns2)CC1` (configuration not stated): -135%.
The figure for `COc1cc2[nH]c(=O)c(CN3CCC[C@@H]3C(N)=O)cc2c(OC)c1OC` is -6.84%.
On to `Cc1nc(C(C)C)sc1C(=O)NCCSc1ccccn1`, for which the cytotoxicity at 10 µM worked out at 3.76%.
For `CC(NC(=O)c1cc2n(n1)CCCN(C)C2)c1cn2ncsc2n1` (configuration not stated), the cytotoxicity at 10 µM was -6.73%.
The figure for `NC(=O)CCn1cc(CNCCCc2ccncc2)c2ccccc21` is 7.28%; for `Cc1ccc(NC(=O)N2CCCC(O)(CO)CC2)cc1Cl` (configuration not stated) it is 1.96%; for `COc1ncccc1-c1cc(C(=O)NC2CC2)ccn1` it is -11.8%.
The same measure for `OCC(CO)N1CCC(c2nnc(Cn3ccnc3)n2C2CC2)CC1`: -4.36%.
Take `O=C1OCCN1Cc1nc(C2(c3ccc(F)cc3)CCOC2)no1` (configuration not stated): the cytotoxicity at 10 µM is -5.22%.
The same measure for `COc1ccc(OC)c(C2CCN(C3CCOCC3)C2)c1` (configuration not stated): -6.28%; for `Cn1ccnc1-c1ccc(NCc2cn3c(n2)SCC3)nn1`: -0.641%; for `CCN(CC)C(CNCc1ccc(OC)c(F)c1)c1ccco1` (configuration not stated): 15.2%.
As for `NC(=O)N1CCCC(C(=O)NCc2noc(Cc3ccccc3)n2)C1` (configuration not stated), the cytotoxicity at 10 µM came out at 2.4%.
On to `CCOCC(=O)N1CCc2c(ncnc2N2CCOCC2)C1`, for which the cytotoxicity at 10 µM is -6.63%.
The same measure for `CC(=O)NC1CC(C)(C)Cc2c1cnn2-c1cccc(F)c1` (configuration not stated): -144%; for `C=C(C)COc1ccccc1NC(=O)N1CCOCC1CO` (configuration not stated): -4.1%; for `CCC(NC(=O)c1cnc(N(C)C)nc1C)c1ccc(S(C)(=O)=O)cc1` (configuration not stated): -3.5%.
The same measure for `COCCCN1CC2(CCCN(c3ncnc4[nH]ccc34)C2)CCC1=O` (configuration not stated): -4.67%; for `O=C(c1cc(COc2ccc3c(c2)OCO3)[nH]n1)N1CC=CC1CO` (configuration not stated): -6.49%.
As to `CC(NC(=O)NCc1ccccn1)c1ccc2c(c1)CCC(=O)N2` (configuration not stated), the cytotoxicity at 10 µM was 7.47%.
The same measure for `COc1ccccc1C(C)N(C)Cc1nc2c(cnn2C)c(=O)[nH]1` (configuration not stated): -9.1%; for `CC(c1nc(C2CC2)no1)N1CCN(CCN2CCCC2=O)CC1` (configuration not stated): -10.9%; for `Cc1ccc(N2CCCN(C(=O)C3CCCO3)CC2)nn1` (configuration not stated): -11.1%.
The same measure for `Cc1cnn(CCNCc2csc(-c3ccsc3)n2)c1`: -6.75%.
The figure for `CC(C)Oc1ncccc1CNC(=O)N1CCC(n2cccc2)CC1` is 3.48%; for `O=C(Nc1ccccc1F)C1=NN(c2ccccc2)C(=O)CN1` it is -13.2%; for `CC(Cn1cccn1)NC(=O)NCCc1cccs1` (configuration not stated) it is -15.3%.
Regarding `c1csc(-c2noc(CN3CCCC3Cn3cccn3)n2)c1` (configuration not stated), the cytotoxicity at 10 µM was -12.7%.
The figure for `CCN(Cc1cccc2c1OCO2)C(=O)Nc1ccccn1` is -21.7%; for `Cc1cc(NC(=O)CN2CCC(N3CCNC3=O)CC2)on1` it is 2.99%.
For `CCN(CC)CC(=O)N1CCCCC1c1nc(C)cs1` (configuration not stated), the cytotoxicity at 10 µM was -5.78%.
The same measure for `COc1cc(CNC(=O)Nc2nnc(C(C)C)s2)ccn1`: -8.24%.
The same measure for `O=C(c1cn(-c2ccc(F)cc2)nn1)N1CCCC(n2cccn2)C1` (configuration not stated): -3.56%.
The figure for `CN(CCc1ccncc1)CC1CCCN1c1cccnn1` (configuration not stated) is 1.09%.
For the molecule `O=C(NCCCn1ccnc1)NCC(c1ccco1)N1CCCCC1` (configuration not stated), the cytotoxicity at 10 µM was 5.71%.
The figure for `CCOc1ccc(OCC(O)CN2CCN(S(C)(=O)=O)CC2)cc1` (configuration not stated) is -36.8%.
The same measure for `Cc1cnn(CC2CCCN2C(=O)c2csc(-c3nnc[nH]3)n2)c1` (configuration not stated): -2.94%; for `Cc1cccc(C(=O)N2C[C@@H](OCc3ccncc3)[C@@H]3OCCC[C@@H]32)n1`: -5.06%.
The same measure for `COCc1nn(C)c2c1CN(Cc1cnn(C)c1)CC2`: 1.64%; for `COc1ccc2c(c1)C1(CCN(Cc3cnn(C)c3)CC1)N(C)CC2`: -136%.
For the molecule `CCN(C)c1ncnc2c1CCN(C(=O)c1cnccn1)CC2`, the cytotoxicity at 10 µM was -1.86%.
As to `O=C(NCc1ccco1)[C@H]1CC[C@@H]2[C@@H](CCN2Cc2cccnc2)O1`, the cytotoxicity at 10 µM was -3.68%.
The same measure for `CN(C)CCN1C(=O)C[C@@H]2[C@@H]1CCN2S(=O)(=O)c1ccccc1`: -7.52%; for `COCCO[C@H]1CCN(Cc2ccsc2)[C@H]1Cc1cccnc1`: -2.57%; for `O=C(c1ccncc1)N1CC[C@H]2[C@H]1CCN2S(=O)(=O)C1CC1`: -126%.
Consider `Fc1cnc(N2CCCn3c(nnc3Cn3ccnc3)C2)nc1`, for which the cytotoxicity at 10 µM was -140%.
For the molecule `COc1ccc(Cl)cc1CN(C)CC(=O)Nc1ccnn1C(C)C1CC1` (configuration not stated), the cytotoxicity at 10 µM was 4.85%.
